Values after ≈ are worked out from the molar mass of the structure shown.
These compounds were tested on Klebsiella pneumoniae (assay: Antimicrobial activity against CTX-M-2 producing Klebsiella pneumoniae with PFGE pulsotype A by Etest).
Assay type: functional
Summary of the method: (§1)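 Clinical K. pneumoniae isolates from a neonatal ICU outbreak near São Paulo were typed by XbaI PFGE using Tenover criteria. Cultures were grown in LB broth at 37°C. Etest MICs followed the manufacturer's instructions, with cefotaxime and ceftazidime each tested with and without clavulanic acid.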

Q: With `O=C(O)c1cn(C2CC2)c2cc(N3CCNCC3)c(F)cc2c1=O` [CIPROFLOXACIN] as the compound, how does the MIC read?
A: Its MIC is 0.023 µg/mL (≈ 0.0694 µM).

Each compound was assayed on Klebsiella pneumoniae (assay: Antimicrobial activity against CTX-M-2 producing Klebsiella pneumoniae with PFGE pulsotype B by Etest).
Assay type: functional
Summary of the method: as §1

Q: For `O=C(O)c1cn(C2CC2)c2cc(N3CCNCC3)c(F)cc2c1=O` [CIPROFLOXACIN], which MIC is on record?
A: Its MIC is 0.032 µg/mL (≈ 0.0966 µM).

These compounds were tested on Klebsiella pneumoniae (assay: Antimicrobial activity against CTX-M-59 producing Klebsiella pneumoniae with PFGE pulsotype C by Etest).
Assay type: functional

Q: With `O=C(O)c1cn(C2CC2)c2cc(N3CCNCC3)c(F)cc2c1=O` [CIPROFLOXACIN] as the compound, how does the MIC read?
A: Its MIC is 0.032 µg/mL (≈ 0.0966 µM).

What follows are compounds tested on Klebsiella pneumoniae (assay: Antimicrobial activity against SHV-5 producing Klebsiella pneumoniae with PFGE pulsotype D by Etest).
Assay type: functional
Summary of the method: as §1

Q: Which MIC does the source give for `O=C(O)c1cn(C2CC2)c2cc(N3CCNCC3)c(F)cc2c1=O` [CIPROFLOXACIN] here?
A: The MIC was 0.023 µg/mL (≈ 0.0694 µM).

Each compound was assayed on Klebsiella pneumoniae (assay: Antimicrobial activity against CTX-M-59 producing Klebsiella pneumoniae with PFGE pulsotype E by Etest).
Assay type: functional

Q: How did the MIC turn out when `O=C(O)c1cn(C2CC2)c2cc(N3CCNCC3)c(F)cc2c1=O` [CIPROFLOXACIN] was run?
A: The MIC was 0.032 µg/mL (≈ 0.0966 µM).

The compounds below were run on Klebsiella pneumoniae (assay: Antimicrobial activity against CTX-M-59 producing Klebsiella pneumoniae with PFGE pulsotype G by Etest).
Assay type: functional
Summary of the method: as §1

Q: `O=C(O)c1cn(C2CC2)c2cc(N3CCNCC3)c(F)cc2c1=O` [CIPROFLOXACIN] was tested. Which MIC did it give?
A: Its MIC is 0.125 µg/mL (≈ 0.377 µM).

Each compound was assayed on Klebsiella pneumoniae (assay: Antimicrobial activity against CTX-M-2 producing Klebsiella pneumoniae with PFGE pulsotype H by Etest).
Assay type: functional
Summary of the method: as §1

Q: For `O=C(O)c1cn(C2CC2)c2cc(N3CCNCC3)c(F)cc2c1=O` [CIPROFLOXACIN], which MIC is on record?
A: Its MIC is 0.023 µg/mL (≈ 0.0694 µM).

The compounds below were run on Klebsiella pneumoniae (assay: Antimicrobial activity against CTX-M-2 producing Klebsiella pneumoniae with PFGE pulsotype I by Etest).
Assay type: functional

Q: For `O=C(O)c1cn(C2CC2)c2cc(N3CCNCC3)c(F)cc2c1=O` [CIPROFLOXACIN], which MIC is on record?
A: Its MIC is 0.032 µg/mL (≈ 0.0966 µM).

The compounds below were run on Klebsiella pneumoniae (assay: Antimicrobial activity against CTX-M-2 producing Klebsiella pneumoniae with PFGE pulsotype J by Etest).
Assay type: functional

Q: Which MIC does the source give for `O=C(O)c1cn(C2CC2)c2cc(N3CCNCC3)c(F)cc2c1=O` [CIPROFLOXACIN] here?
A: Its MIC is 0.023 µg/mL (≈ 0.0694 µM).

— ChEMBL document CHEMBL1255347, “Multiclonal outbreak of Klebsiella pneumoniae producing extended-spectrum beta-lactamase CTX-M-2 and novel variant CTX-M-59 in a neonatal intensive care unit in Brazil” (2008)
